PMC7449315 (Journal for Immunotherapy of Cancer, 2020)

Assay: phase I trial: safety and tolerability
Format: in vivo, human
Summary of the method: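 Fifteen patients were dosed orally twice daily (three per cohort, 100–800 mg). AEs, DLTs, physical exams, vital signs, ECGs and laboratory chemistry, hematology and coagulation were recorded from first dose to end of treatment. AEs were graded by the investigator using NCI CTCAE v4.03. DLTs were assessed in cycle 1 (days 1–28): grade ≥3 or immune-related non-hematologic events, and grade ≥4 hematologic events.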

[1] = 800 mg two times per day, one patient

NS(=O)(=O)[C@H]1CC[C@](F)(CC[C@H]2c3ccccc3-c3cncn32)CC1 [M4112]
15 (100) n (%): Any AE (Total (N=15))
3 (100) n (%): Any AE (800 mg two times per day (n=3))
no deaths reported: deaths during the dose-escalation phase (all doses)
grade 2 QT prolongation: QT prolongation resulting in dose reduction (not a DLT) [1]
33.3%: TEAE fatigue (all patients (N=15))
26.7%: TEAE nausea (all patients (N=15)) | TEAE vomiting (all patients (N=15))
0 (0.0) n (%): Aspartate aminotransferase increased (600 mg two times per day (n=3)) | Blood creatine phosphokinase increased (600 mg two times per day (n=3)) | Cough (600 mg two times per day (n=3)) | Decreased appetite (600 mg two times per day (n=3)) | Dyspepsia (600 mg two times per day (n=3)) | Dysphagia (600 mg two times per day (n=3)) | Fever (600 mg two times per day (n=3)) | Hypercalcemia (600 mg two times per day (n=3)) | Lymphocyte count decreased (600 mg two times per day (n=3)) | Maculopapular rash (600 mg two times per day (n=3)) | Palmar-plantar erythrodysesthesia syndrome (600 mg two times per day (n=3)) | Platelet count decreased (600 mg two times per day (n=3)) | Abdominal distension (800 mg two times per day (n=3)) | Abdominal pain (800 mg two times per day (n=3)) | Amylase increased (800 mg two times per day (n=3)) | Anemia of malignant disease (800 mg two times per day (n=3)) | Cough (800 mg two times per day (n=3)) | Dehydration (800 mg two times per day (n=3)) | Diarrhea (800 mg two times per day (n=3)) | Dyspepsia (800 mg two times per day (n=3)) | Dysphagia (800 mg two times per day (n=3)) | Hypercalcemia (800 mg two times per day (n=3)) | Lipase increased (800 mg two times per day (n=3)) | Maculopapular rash (800 mg two times per day (n=3)) | Palmar-plantar erythrodysesthesia syndrome (800 mg two times per day (n=3)) | Tumor pain (800 mg two times per day (n=3)) | Vomiting (800 mg two times per day (n=3))
grade 2 ascites: serious TEAE (one patient, 600 mg two times per day cohort, unrelated to treatment)
3 (20.0) n (%): Any SAE (Total (N=15)) | Blood creatine phosphokinase increased (Total (N=15)) | Blood creatinine increased (Total (N=15)) | Cough (Total (N=15)) | Decreased appetite (Total (N=15)) | Diarrhea (Total (N=15)) | Lipase increased (Total (N=15))
≤ 6 h: time to resolution of the DLT after treatment withdrawal (800 mg two times per day, grade 3 allergic dermatitis with fever and hypotension)
13.3%: patients who discontinued M4112 treatment due to TEAEs (two of 15 patients)
grade 3 allergic dermatitis: DLT during cycle 1 [1] | serious TEAE (one patient, 800 mg two times per day cohort, related to treatment)
no DLTs were observed: DLT (600 mg two times per day (n=3))
4 (26.7) n (%): Nausea (Total (N=15)) | Vomiting (Total (N=15))
2 (66.7) n (%): Diarrhea (600 mg two times per day (n=3)) | Lipase increased (600 mg two times per day (n=3)) | Aspartate aminotransferase increased (800 mg two times per day (n=3))
20.5%: median probability of a DLT (Bayesian model estimate) (800 mg)
grade 3 disease progression: serious TEAE (one patient, 400 mg two times per day cohort, unrelated to treatment)
3.1%–62.2: probability of a DLT, 95% credible interval (800 mg)
2 (13.3) n (%): Abdominal distension (Total (N=15)) | Abdominal pain (Total (N=15)) | Alanine aminotransferase increased (Total (N=15)) | Amylase increased (Total (N=15)) | Anemia of malignant disease (Total (N=15)) | Aspartate aminotransferase increased (Total (N=15)) | Blood alkaline phosphatase increased (Total (N=15)) | Dehydration (Total (N=15)) | Dyspepsia (Total (N=15)) | Dysphagia (Total (N=15)) | Fever (Total (N=15)) | Gamma-glutamyl transferase increased (Total (N=15)) | Hypercalcemia (Total (N=15)) | Lymphocyte count decreased (Total (N=15)) | Maculopapular rash (Total (N=15)) | Palmar-plantar erythrodysesthesia syndrome (Total (N=15)) | Platelet count decreased (Total (N=15)) | Tumor pain (Total (N=15))
not established: RP2D (in vivo)
5 (33.3) n (%): Fatigue (Total (N=15))
1 (33.3) n (%): Blood alkaline phosphatase increased (600 mg two times per day (n=3)) | Blood creatinine increased (600 mg two times per day (n=3)) | Dehydration (600 mg two times per day (n=3)) | Fatigue (600 mg two times per day (n=3)) | Gamma-glutamyl transferase increased (600 mg two times per day (n=3)) | Nausea (600 mg two times per day (n=3)) | Tumor pain (600 mg two times per day (n=3)) | Vomiting (600 mg two times per day (n=3)) | Alanine aminotransferase increased (800 mg two times per day (n=3)) | Any SAE (800 mg two times per day (n=3)) | Blood alkaline phosphatase increased (800 mg two times per day (n=3)) | Blood creatine phosphokinase increased (800 mg two times per day (n=3)) | Blood creatinine increased (800 mg two times per day (n=3)) | Decreased appetite (800 mg two times per day (n=3)) | Fatigue (800 mg two times per day (n=3)) | Fever (800 mg two times per day (n=3)) | Gamma-glutamyl transferase increased (800 mg two times per day (n=3)) | Lymphocyte count decreased (800 mg two times per day (n=3)) | Nausea (800 mg two times per day (n=3)) | Platelet count decreased (800 mg two times per day (n=3))
no MTD was defined: MTD (doses up to 800 mg two times per day)
